Laboratory results published in ChEMBL document CHEMBL5357066, “Development of Novel Membrane Disrupting Lipoguanidine Compounds Sensitizing Gram-Negative Bacteria to Antibiotics” (ACS Med Chem Lett, 2024).
In brackets after ≈: the same amount, converted by molar mass.

Experiments:
Pseudomonas aeruginosa [1] = assay: Synergistic antibacterial activity against Pseudomonas aeruginosa NCTC 13437 assessed as rifampicin MIC at <=0.25 times MIC incubated for overnight by microbroth dilution checkerboard assay; format: functional
Method in brief: (§1)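 Checkerboard microdilution in Tryptic Soy Broth, run like the MIC assay. Overnight TSB cultures were back-diluted to OD 0.01 and added 1:1 to the combined two-fold series of both agents, then incubated overnight at 37 °C. Growth/no-growth was called at <0.1 OD600. MICs alone were read on the same plates. FIC index came from the most synergistic well; three independent repeats, mean ± SD.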

Pseudomonas aeruginosa [2] = assay: Synergistic antibacterial activity against Pseudomonas aeruginosa NCTC 13437 assessed as fold change in rifampicin MIC at <=0.25 times MIC incubated for overnight by microbroth dilution checkerboard assay relative to rifampicin alone; format: functional; method in brief: as §1
Acinetobacter baumannii [3] = assay: Synergistic antibacterial activity against Acinetobacter baumannii AYE assessed as rifampicin MIC at <=0.25 times MIC incubated for overnight by microbroth dilution checkerboard assay; format: functional
Method in brief: (§2)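 Checkerboard microdilution under MIC conditions (TSB, overnight, 37 °C). Two-fold series of each agent were combined on one plate before bacteria were added, and single-agent MICs were measured on the same plate. FIC = sum of combination MIC/alone MIC for each agent, taken from the most synergistic well. Three independent repeats, mean ± SD. ≤0.5 was taken as strong synergy and 0.5–<1 as weak.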

Escherichia coli [4] = assay: Synergistic antibacterial activity against Escherichia coli NCTC 12923 assessed as rifampicin MIC at <=0.25 times MIC incubated for overnight by microbroth dilution checkerboard assay; format: functional; method in brief: as §2
Acinetobacter baumannii [5] = assay: Synergistic antibacterial activity against Acinetobacter baumannii ATCC 17978 assessed as bacterial growth inhibition incubated for overnight in presence of PBMN by microbroth dilution method relative to control; format: functional
Method in brief: (§3)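 Adapted broth microdilution in TSB. The test compound was in a 2-fold dilution series, with PMBN added at a fixed 30 µg/mL. Bacteria at OD 0.02 were added, and plates were incubated overnight at 37 °C. Growth/no growth was read as for the MIC (<0.1 OD600).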

Escherichia coli [6] = assay: Antibacterial activity against Escherichia coli NCTC 12923 assessed as bacterial growth inhibition incubated for overnight by microbroth dilution method; format: functional
Method in brief: (§4)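 Broth microdilution in Tryptic Soy Broth. DMSO stocks were diluted in TSB as 2-fold series. Overnight TSB cultures were back-diluted to OD 0.01 and mixed 1:1 with compound. Incubation was overnight at 37 °C. MIC was the lowest concentration without visible growth (<0.1 OD600). DMSO vehicle was checked at equivalent concentrations.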

Acinetobacter baumannii [7] = assay: Antibacterial activity against Acinetobacter baumannii ATCC 17978 assessed as bacterial growth inhibition incubated for overnight by microbroth dilution method; format: functional; method in brief: as §4
Enterococcus faecium = assay: Antibacterial activity against vancomycin resistant Enterococcus faecium NCTC 12204 assessed as bacterial growth inhibition incubated for overnight by microbroth dilution method; format: functional
Method in brief: (§5)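 Microbroth dilution in Tryptic Soy Broth. DMSO stocks were diluted in TSB as 2-fold series. Overnight TSB cultures were back-diluted to OD 0.01 and mixed 1:1 with compound. Incubation was overnight at 37 °C. MIC is the lowest concentration with no visible growth (<0.1 OD600). DMSO at equivalent concentrations was checked.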

Pseudomonas aeruginosa [8] = assay: Antibacterial activity against Pseudomonas aeruginosa PAO1 assessed as bacterial growth inhibition incubated for overnight by microbroth dilution method; format: functional; method in brief: as §4
Pseudomonas aeruginosa [9] = assay: Synergistic antibacterial activity against Pseudomonas aeruginosa NCTC 13437 assessed as bacterial growth inhibition incubated for overnight in presence of PBMN by microbroth dilution method relative to control; format: functional; method in brief: as §3
Acinetobacter baumannii [10] = assay: Synergistic antibacterial activity against Acinetobacter baumannii ATCC 17978 assessed as fold change in rifampicin MIC at <=0.25 times MIC incubated for overnight by microbroth dilution checkerboard assay relative to rifampicin alone; format: functional; method in brief: as §2
Klebsiella pneumoniae [11] = assay: Synergistic antibacterial activity against […] Klebsiella pneumoniae M6 assessed as rifampicin MIC at <=0.25 times MIC incubated for overnight by microbroth dilution checkerboard assay; format: functional
Method in brief: (§6)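 Checkerboard run under the MIC conditions (TSB, overnight, 37 °C). Antibiotic and lipoguanidine 2-fold series were combined on one plate before bacteria were added. Growth/no-growth was scored as for the MIC (<0.1 OD600). Single-agent MICs were measured on the same plates. Three independent repeats were done.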

Staphylococcus aureus [12] = assay: Antibacterial activity against methicillin resistant Staphylococcus aureus USA 300 assessed as bacterial growth inhibition incubated for overnight by microbroth dilution method; format: functional; method in brief: as §5
Pseudomonas aeruginosa [13] = assay: Antibacterial activity against Pseudomonas aeruginosa NCTC 13437 assessed as bacterial growth inhibition incubated for overnight by microbroth dilution method; format: functional; method in brief: as §4
Enterococcus faecalis [14] = assay: Antibacterial activity against vancomycin resistant Enterococcus faecalis NCTC 12201 assessed as bacterial growth inhibition incubated for overnight by microbroth dilution method; format: functional; method in brief: as §5
Acinetobacter baumannii [15] = assay: Synergistic antibacterial activity against Acinetobacter baumannii AYE assessed as bacterial growth inhibition incubated for overnight in presence of PBMN by microbroth dilution method relative to control; format: functional; method in brief: as §3
Pseudomonas aeruginosa [16] = assay: Synergistic antibacterial activity against Pseudomonas aeruginosa PAO1 assessed as rifampicin MIC at <=0.25 times MIC incubated for overnight by microbroth dilution checkerboard assay; format: functional; method in brief: as §1
Escherichia coli [17] = assay: Synergistic antibacterial activity against Escherichia coli NCTC 12923 assessed as bacterial growth inhibition incubated for overnight in presence of PBMN by microbroth dilution method relative to control; format: functional; method in brief: as §3
Pseudomonas aeruginosa [18] = assay: Synergistic antibacterial activity against Pseudomonas aeruginosa PAO1 assessed as fold change in rifampicin MIC at <=0.25 times MIC incubated for overnight by microbroth dilution checkerboard assay relative to rifampicin alone; format: functional; method in brief: as §1
Acinetobacter baumannii [19] = assay: Synergistic antibacterial activity against Acinetobacter baumannii AYE assessed as fold change in rifampicin MIC at <=0.25 times MIC incubated for overnight by microbroth dilution checkerboard assay relative to rifampicin alone; format: functional; method in brief: as §2
Klebsiella pneumoniae [20] = assay: Synergistic antibacterial activity against Klebsiella pneumoniae NCTC 13368 assessed as fold change in rifampicin MIC at <=0.25 times MIC incubated for overnight by microbroth dilution checkerboard assay relative to rifampicin alone; format: functional; method in brief: as §6
Klebsiella pneumoniae [21] = assay: Synergistic antibacterial activity against Klebsiella pneumoniae M6 assessed as bacterial growth inhibition incubated for overnight in presence of PBMN by microbroth dilution method relative to control; format: functional; method in brief: as §3
Klebsiella pneumoniae [22] = assay: Synergistic antibacterial activity against Klebsiella pneumoniae NCTC 13368 assessed as bacterial growth inhibition incubated for overnight in presence of PBMN by microbroth dilution method relative to control; format: functional; method in brief: as §3
Acinetobacter baumannii [23] = assay: Synergistic antibacterial activity against Acinetobacter baumannii ATCC 17978 assessed as rifampicin MIC at <=0.25 times MIC incubated for overnight by microbroth dilution checkerboard assay; format: functional; method in brief: as §2
Staphylococcus aureus [24] = assay: Antibacterial activity against methicillin sensitive Staphylococcus aureus 1199B assessed as bacterial growth inhibition incubated for overnight by microbroth dilution method; format: functional; method in brief: as §5
Staphylococcus aureus [25] = assay: Antibacterial activity against methicillin resistant Staphylococcus aureus NCTC 13616 assessed as bacterial growth inhibition incubated for overnight by microbroth dilution method; format: functional; method in brief: as §5
Klebsiella pneumoniae [26] = assay: Synergistic antibacterial activity against Klebsiella pneumoniae NCTC 13368 assessed as rifampicin MIC at <=0.25 times MIC incubated for overnight by microbroth dilution checkerboard assay; format: functional; method in brief: as §2
Klebsiella pneumoniae [27] = assay: Antibacterial activity against Klebsiella pneumoniae M6 assessed as bacterial growth inhibition incubated for overnight by microbroth dilution method
Pseudomonas aeruginosa [28] = assay: Synergistic antibacterial activity against Pseudomonas aeruginosa PAO1 assessed as bacterial growth inhibition incubated for overnight in presence of […] by microbroth dilution method relative to control; format: functional
Method in brief: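 Fixed-concentration combination MIC in TSB. The first agent was set in a two-fold dilution series (100 µL/well), then 50 µL/well of the second agent at a fixed concentration was added; PMBN was fixed at 30 µg/mL. Bacteria at OD 0.02 (50 µL) went into 150 µL of compounds, overnight at 37 °C. MIC was the lowest concentration without visible growth (<0.1 OD600).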

Klebsiella pneumoniae [29] = assay: Antibacterial activity against ESBL Klebsiella pneumoniae NCTC 13368 assessed as bacterial growth inhibition incubated for overnight by microbroth dilution method
Enterococcus faecalis [30] = assay: Antibacterial activity against vancomycin sensitive Enterococcus faecalis NCTC 775 assessed as bacterial growth inhibition incubated for overnight by microbroth dilution method
Staphylococcus aureus [31] = assay: Antibacterial activity against methicillin sensitive Staphylococcus aureus ATCC 9144 assessed as bacterial growth inhibition incubated for overnight by microbroth dilution method; format: functional; method in brief: as §5
Acinetobacter baumannii [32] = assay: Antibacterial activity against Acinetobacter baumannii AYE assessed as bacterial growth inhibition incubated for overnight by microbroth dilution method; format: functional; method in brief: as §4
Escherichia coli [33] = assay: Synergistic antibacterial activity against Escherichia coli NCTC 12923 assessed as fold change in rifampicin MIC at <=0.25 times MIC incubated for overnight by microbroth dilution checkerboard assay relative to rifampicin alone; format: functional; method in brief: as §2

With `CCCCC/C=C\C/C=C\CCCCCCCCNC(=N)NCCCCCCCCNC(=N)N` the MIC (Pseudomonas aeruginosa [1]) was 16 µg/mL, the “fold change (FC)” value (Pseudomonas aeruginosa [2]) was 0 and the MIC (Acinetobacter baumannii [3]) was 1 µg/mL. For the same compound, the MIC (Escherichia coli [4]) was 8 µg/mL, the “inhibition (INH)” value (Acinetobacter baumannii [5]) was less than 20% and the MIC (Escherichia coli [6]) was 8 µg/mL (≈ 16.8 µM). For the same compound, the MIC (Acinetobacter baumannii [7]) was 4 µg/mL (≈ 8.39 µM), the MIC (Enterococcus faecium) was 2 µg/mL (≈ 4.19 µM) and the MIC (Pseudomonas aeruginosa [8]) was greater than 128 µg/mL. The “inhibition (INH)” value (Pseudomonas aeruginosa [9]) was less than 20%, the “fold change (FC)” value (Acinetobacter baumannii [10]) was “>=4” and the MIC (Klebsiella pneumoniae [11]) was 0.5 µg/mL. It also gave an MIC (Staphylococcus aureus [12]) of 2 µg/mL (≈ 4.19 µM), an MIC (Pseudomonas aeruginosa [13]) greater than 128 µg/mL and an MIC (Enterococcus faecalis [14]) of 4 µg/mL (≈ 8.39 µM). For the same compound, the “inhibition (INH)” value (Acinetobacter baumannii [15]) was less than 20%, the MIC (Pseudomonas aeruginosa [16]) was 16 µg/mL and the “inhibition (INH)” value (Escherichia coli [17]) was less than 20%. The “fold change (FC)” value (Pseudomonas aeruginosa [18]) was 0, the “fold change (FC)” value (Acinetobacter baumannii [19]) was “>=4” and the “fold change (FC)” value (Klebsiella pneumoniae [20]) was “>=4”. For the same compound, the “inhibition (INH)” value (Klebsiella pneumoniae [21]) was less than 20%, the “inhibition (INH)” value (Klebsiella pneumoniae [22]) was less than 20% and the MIC (Acinetobacter baumannii [23]) was 1 µg/mL. It also gave an MIC (Staphylococcus aureus [24]) of 2 µg/mL (≈ 4.19 µM), an MIC (Staphylococcus aureus [25]) of 4 µg/mL (≈ 8.39 µM) and an MIC (Klebsiella pneumoniae [26]) of 8 µg/mL. The MIC (Klebsiella pneumoniae [27]) was 16 µg/mL (≈ 33.6 µM), the “inhibition (INH)” value (Pseudomonas aeruginosa [28]) was less than 20% and the MIC (Klebsiella pneumoniae [29]) was 32 µg/mL (≈ 67.1 µM). For the same compound, the MIC (Enterococcus faecalis [30]) was 4 µg/mL (≈ 8.39 µM), the MIC (Staphylococcus aureus [31]) was 2 µg/mL (≈ 4.19 µM) and the MIC (Acinetobacter baumannii [32]) was 16 µg/mL (≈ 33.6 µM). The “fold change (FC)” value (Escherichia coli [33]) was 0.
